According to ChEMBL document CHEMBL2203124, “Discovery and characterization of a novel 7-aminopyrazolo[1,5-a]pyrimidine analog as a potent hepatitis C virus inhibitor” (Bioorg Med Chem Lett, 2012):
In brackets after ≈: the same amount, converted by molar mass. Activity calls are given as the source filed them. The calls are words filed in the database; no cut-off is given here.

Assays:
Hepatitis C virus [1] = assay: Antiviral activity against 1 MOI of HCV genotype 2 infected in human HuH7 cells assessed as inhibition of viral RNA replication after 72 hrs by confocal microscopy; assay type: functional, organism-based, Hepacivirus hominis; conditions: genotype 2, Huh-7, 72 h
Summary of the method: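 Reporter virus is cell-culture-adapted full-length JFH-1 with GFP inserted in NS5A domain III; GFP fluorescence tracks viral RNA replication. Serially diluted compound added to naïve Huh-7 cells, then infected with HCVcc at MOI 1. Live cells imaged by automated confocal microscopy at 72 h post-infection. EC50 from 10-point dose-response curves, run in duplicate with quadruplicate measurements.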

[2] = Cytotoxicity against human HuH7 cells assessed as growth inhibition; assay type: cell-based, Huh-7
Summary of the method: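 Compound toxicity is measured as inhibition of Huh-7 cell growth, run in parallel with the HCVcc infection assay. CC50 comes from 10-point dose-response curves, done in duplicate with quadruplicate measurements.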

[3] = Selectivity index, ratio of CC50 for human HuH7 cells to EC50 for 1 MOI of HCV genotype 2 infected in human HuH7 cells; parameters: species or system Huh-7
Summary of the method: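 The SI is CC50 divided by EC50. Both values come from 10-point dose-response curves (duplicates, quadruplicate measurements) in Huh-7 cells. CC50 is from cell growth inhibition.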

Hepatitis C virus [4] = assay: Antiviral activity against HCV genotype 1 expressing envelope protein at 1 uM; assay type: functional, organism-based; conditions: Hepacivirus hominis
[5] = Half life in human liver microsomes; assay type: ADME, Microsome
[6] = Solubility of the compound at pH 7.4; assay type: physicochemical; conditions: buffer
[7] = Half life in rat liver microsomes; assay type: ADME, Microsome
Hepatitis C virus [8] = assay: Antiviral activity against HCV genotype 2 by replicon assay; assay type: functional, organism-based, Hepacivirus hominis

Cc1cc(NC2CCN(C(C)C)CC2)n2nccc2n1
EC50 (Hepatitis C virus [1]): 12 µM
CC50 [2]: 12 µM
Ratio CC50/EC50 [3]: 1

Cc1ccc(-c2c(C)nn3c(NCCN(C)C)cc(C(F)(F)F)nc23)cc1
EC50 (Hepatitis C virus [1]): 7.2 µM
CC50 [2]: 15 µM
Ratio CC50/EC50 [3]: 2.1

Cc1ccc(-c2c(C)nn3c(NCc4cccnc4)c4c(nc23)CCCC4)cc1
EC50 (Hepatitis C virus [1]): 2.8 µM
CC50 [2]: 8.7 µM
Ratio CC50/EC50 [3]: 3.1

Cc1ccc(-c2c(C)nn3c(NCCCN(C)C)cc(C)nc23)cc1
Activity (Hepatitis C virus [4]): inactive
half-life [5]: > 1 h
solubility [6]: 76 µM (≈ 25.6 µg/mL)
EC50 (Hepatitis C virus [1]): 0.54 µM
CC50 [2]: 22 µM
half-life [7]: 0.373 h
Ratio CC50/EC50 [3]: 41

COCCCNc1cc(C)nc2c(-c3ccc(C)cc3)c(C)nn12
EC50 (Hepatitis C virus [1]): 2.3 µM
CC50 [2]: 19 µM
Ratio CC50/EC50 [3]: 8.3

Cc1ccc(-c2c(C)nn3c(NC4CCN(C(C)C)CC4)cc(C)nc23)cc1
Activity (Hepatitis C virus [4]): inactive
half-life [5]: > 1 h
solubility [6]: 73 µM (≈ 27.6 µg/mL)
EC50 (Hepatitis C virus [8]): Not Active
EC50 (Hepatitis C virus [1]): 0.28 µM
CC50 [2]: 8.8 µM
half-life [7]: > 1 h
Ratio CC50/EC50 [3]: 31

Cc1ccc(-c2c(C)nn3c(NCCc4ccccc4)cc(C)nc23)cc1
EC50 (Hepatitis C virus [1]): 5.3 µM
CC50 [2]: 5.2 µM
Ratio CC50/EC50 [3]: 1

Cc1ccc(-c2c(C)nn3c(NC4CCN(C)CC4)cc(C)nc23)cc1
EC50 (Hepatitis C virus [1]): 1 µM
CC50 [2]: 18 µM
Ratio CC50/EC50 [3]: 18
